A short description of series [1]: Inhibition of HBV DNA polymerase. The arrangement: species or system Hepatitis B virus. The gist of the method: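 Endogenous polymerase assay using HBV virions purified from untreated patient serum (>10^7 GE/ml) by ultracentrifugation and a sucrose step gradient. Incubated 1 h at 37°C; [3H]dCMP incorporation counted; IC50 from inhibition curves.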
Series [2] is described as follows: Cytotoxicity against human HL60 cells after 3 days by MTT assay. In kind it is cell-based. The following applies: HL-60 cells. The gist of the method:
(§1)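 HL-60 cells in RPMI or HepG2 cells in DMEM, seeded at 50,000 per well. Exposed for 3 days to varying compound concentrations at 37°C under humidified 5% CO2. Growth read by MTT reduction to formazan. CC50 is the concentration inhibiting growth by 50%; mean ± SD of at least three independent experiments.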

Series [3] in a line: Cytotoxicity against human HepG2 cells after 3 days by MTT assay. Format: cell-based. The method, boiled down:
as §1

Series [4] has as its system Hepatitis B virus. Briefly: Antiviral activity against HBV in HepG2.2.15 cells assessed as decrease in extracellular viral DNA level by RT-PCR. Format: functional, organism-based. The following applies: HepG2 2.2.15. The gist of the method:
(§2)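 HepG2.2.15 (HBV-transfected) cells, ~10^5 per well in DMEM with 10% FBS; compound added at various concentrations with daily medium changes. Supernatants taken at day 3, 6 or 9, cleared, proteinase K digested, and HBV DNA amplified by PCR with subgenomic primers. Products run on 1% agarose, ethidium stained and imaged, calibrated against cloned HBV genome dilutions. EC50 taken from dose-response curves as 50% reduction of medium HBV DNA.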

Series [5] can be described thus: Cytotoxicity against human CEM cells. In kind it is cell-based. To be noted: CCRF-CEM cells.
The subject of series [6] is Hepatitis B virus. Briefly: Antiviral activity against HBV in HepG2.2.15 cells assessed as decrease in extracellular viral DNA level at 0.5 uM by PCR. In kind it is functional, organism-based. The following applies: HepG2 2.2.15, TDE = time-dependent effect. The method, boiled down:
as §2

Series [7] in a line: Inhibition of duck HBV DNA polymerase. Details: species or system Duck hepatitis B virus.
The subject of series [8] is Hepatitis B virus. Nature of the series: Antiviral activity against HBV in HepG2.2.15 cells assessed as decrease in extracellular viral DNA level at 0.1 uM by PCR. Format: functional, organism-based. The following applies: HepG2 2.2.15, TDE = time-dependent effect. The gist of the method: as §2
The subject of series [9] is Hepatitis B virus. Briefly: Antiviral activity against HBV in HepG2.2.15 cells assessed as decrease in extracellular viral DNA level at 0.3 uM by PCR. Format: functional, organism-based. The following applies: HepG2 2.2.15, TDE = time-dependent effect. The gist of the method:
as §2

This note sets out measurements from ChEMBL document CHEMBL1150782, “Strong and selective inhibitors of hepatitis B virus replication among novel N4-hydroxy- and 5-methyl-beta-L-deoxycytidine analogues” (Antimicrob Agents Chemother, 2007).

As for `Cc1cn([C@@H]2C[C@@H](N=[N+]=[N-])[C@H](COP(=O)(O)OP(=O)(O)OP(=O)(O)O)O2)c(=O)nc1N`, it took 0.85 µM to reach half-maximal inhibition in [1] (IC50).

On to `Cc1cn([C@H]2C[C@H](O)[C@@H](CO)O2)c(=O)[nH]c1=O` [DOXRIBTIMINE], for which the CC50 at 72 h in series [2] was 1760 µM; in series [3] it was 2100 µM. For the same molecule, the EC50 with Hepatitis B virus [4] is 0.3 µM.

As to `[N-]=[N+]=N[C@@H]1C[C@@H](n2ccc(NO)nc2=O)O[C@H]1CO`, the CC50 at 72 h was found to be 2000 µM in series [2] and 1160 µM in series [3]. Also, in the series on Hepatitis B virus [4], the EC50 was 50 µM.

For the molecule `Nc1ccn([C@@H]2CC[C@H](CO)O2)c(=O)n1`, the CC50 at 72 h in series [2] is 94 µM; in series [3] it was 85 µM. For the same molecule, in the series with Hepatitis B virus [4], the EC50 worked out at 0.2 µM. Half-maximal cytotoxicity in series [5] (CC50) was put at 70 µM.

As for `Cc1cn([C@@H]2C[C@@H](F)[C@H](CO)O2)c(=O)nc1N`, the CC50 at 72 h in series [2] came out at 1650 µM; in [3], 1800 µM. The EC50 with Hepatitis B virus [4] was more than 50 µM.

`O=c1nc(NO)ccn1[C@@H]1CS[C@H](CO)O1`: the Activity entry with Hepatitis B virus [6] was “tde”. The CC50 at 72 h in series [2] is 1450 µM; in [3], 1320 µM. The EC50 with Hepatitis B virus [4] was determined as 0.51 µM.

With `Cc1cn([C@@H]2C[C@@H](O)[C@H](COP(=O)(O)OP(=O)(O)OP(=O)(O)O)O2)c(=O)[nH]c1=O` [TELBIVUDINE 5'TRIPHOSPHATE], the half-inhibitory concentration (IC50) was 1 µM in series [7] and 0.46 µM in series [1].

As for `O=c1nc(NO)c(F)cn1[C@@H]1CS[C@H](CO)O1`, the results for the CC50 at 72 h in series [2] and in series [3] were 770 µM and 855 µM, respectively. Moreover, the EC50 in the series on Hepatitis B virus [4] turned out to be 5 µM.

Take `O=c1nc(NO)ccn1[C@@H]1C=C[C@H](CO)O1`: the Activity result in the series with Hepatitis B virus [8] is “tde”. Also, the values for the CC50 at 72 h in series [2] and in series [3] were 3500 µM and 2500 µM, respectively. For the same molecule, the EC50 in the series on Hepatitis B virus [4] was found to be 0.03 µM.

In the case of `Nc1ccn([C@@H]2C=C[C@H](CO)O2)c(=O)n1`, the CC50 in series [5] was determined as 20 µM. In other words, the double-digit micromolar range.

Take `O=c1nc(NO)ccn1[C@@H]1C=C[C@H](COP(=O)(O)OP(=O)(O)OP(=O)(O)O)O1`: in [1], the IC50 amounted to 0.21 µM.

As for `Nc1ccn([C@@H]2CS[C@H](CO)O2)c(=O)n1` [LAMIVUDINE], the CC50 at 72 h in [2] was 1400 µM; in series [3] it was 1200 µM. Moreover, the EC50 in the series on Hepatitis B virus [4] was 0.1 µM. Also, in the series on Hepatitis B virus [9], the Activity entry was “tde”.

`Cc1cn([C@@H]2C[C@@H](O)[C@H](COP(=O)(O)OP(=O)(O)OP(=O)(O)O)O2)c(=O)nc1N` displayed an IC50 in series [1] of 0.9 µM.

The molecule `Cc1cn([C@@H]2C[C@@H](F)[C@H](COP(=O)(O)OP(=O)(O)OP(=O)(O)O)O2)c(=O)nc1N` registered an IC50 in [1] of 1.9 µM.

For the molecule `Cc1cn([C@@H]2C[C@@H](N=[N+]=[N-])[C@H](CO)O2)c(=O)nc1N`, the CC50 at 72 h in [2] was 1900 µM; in series [3], 1750 µM. In the series on Hepatitis B virus [4], the EC50 was 13 µM.

In the case of `Cc1cn([C@@H]2C=C[C@H](COP(=O)(O)OP(=O)(O)OP(=O)(O)O)O2)c(=O)nc1N`, inhibition in series [1] was half-maximal at 6.2 µM (IC50).

Take `O=c1nc(NO)ccn1[C@@H]1CC[C@H](COP(=O)(O)OP(=O)(O)OP(=O)(O)O)O1`: the half-maximal inhibitory concentration (IC50) in series [1] stood at 0.99 µM. Against the preceding molecule, the IC50 is about 6.3-fold lower.

Turning to `O=c1nc(NO)ccn1[C@@H]1CC[C@H](CO)O1`, the values for the CC50 at 72 h in [2] and in [3] were 1600 µM and 2250 µM, respectively. Besides, the EC50 in the series with Hepatitis B virus [4] came to 0.55 µM.

`Cc1cn([C@@H]2C=C[C@H](CO)O2)c(=O)nc1N`: the values for the CC50 at 72 h in [2] and in series [3] were 600 µM and 1400 µM, respectively. In the series with Hepatitis B virus [4], the EC50 was more than 50 µM.

As to `O=c1nc(NO)ccn1[C@@H]1C[C@@H](O)[C@H](COP(=O)(O)OP(=O)(O)OP(=O)(O)O)O1`, in series [1], the IC50 stood at 6 µM.

In the case of `Nc1nc(=O)n([C@@H]2CS[C@H](CO)O2)cc1F` [EMTRICITABINE], the results for the CC50 at 72 h in series [2] and in [3] were 845 µM and 765 µM, respectively. The EC50 in the series with Hepatitis B virus [4] turned out to be 0.1 µM.

On to `Cc1cn([C@@H]2C[C@@H](O)[C@H](CO)O2)c(=O)nc1NO`, for which the CC50 at 72 h in series [2] worked out at 600 µM; in series [3], 490 µM. In the series with Hepatitis B virus [4], the EC50 worked out at 5.04 µM.

As to `Cc1cn([C@@H]2C[C@@H](O)[C@H](CO)O2)c(=O)nc1N`, the CC50 at 72 h in [2] and in [3] was more than 2000 µM each time. The EC50 in the series on Hepatitis B virus [4] is 0.9 µM.

`O=c1nc(NO)ccn1[C@@H]1C[C@@H](O)[C@H](CO)O1`: the CC50 at 72 h in series [2] was 460 µM; in series [3], 545 µM. Further, in the series with Hepatitis B virus [4], the 50% effective concentration (EC50) was determined as 2.38 µM.

Regarding `O=c1nc(NO)ccn1[C@@H]1CC(F)[C@H](CO)O1` (stereo partly specified), the CC50 at 72 h in [2] was found to be 4400 µM; in series [3], 820 µM. Moreover, in the series with Hepatitis B virus [4], the EC50 was determined as 25 µM.

Take `O=c1nc(NO)c(F)cn1[C@@H]1C[C@@H](O)[C@H](CO)O1`: the CC50 at 72 h was determined as 1370 µM in [2] and 920 µM in [3]. In addition, the EC50 with Hepatitis B virus [4] stood at 4.5 µM.

In [1], `Nc1ccn([C@@H]2CS[C@H](COP(=O)(O)OP(=O)(O)OP(=O)(O)O)O2)c(=O)n1` [LAMIVUDINE TRIPHOSPHATE] gave an IC50 of 0.3 µM.

Turning to `Cc1cn([C@@H]2CC[C@H](CO)O2)c(=O)nc1N`, the CC50 at 72 h in [2] was 950 µM; in [3], 1550 µM. In addition, the EC50 in the series with Hepatitis B virus [4] was more than 50 µM.

`Cc1cn([C@@H]2CC[C@H](COP(=O)(O)OP(=O)(O)OP(=O)(O)O)O2)c(=O)nc1N` gave an IC50 in [1] of 6.5 µM.

`Cc1cn([C@@H]2C[C@@H](O)[C@H](COP(=O)(O)OP(=O)(O)OP(=O)(O)O)O2)c(=O)nc1NO`: it took 4 µM to reach half-maximal inhibition in series [1] (IC50). This IC50 lies about 1.6-fold lower than the previous one.
